Consider 26 compounds from ChEMBL document CHEMBL1126594, “Studies directed toward the design of orally active renin inhibitors. 1. Some factors influencing the absorption of small peptides” (J Med Chem, 1993).

As a reminder, the IC50 is the concentration that gives 50% inhibition. The term logD denotes the decadic logarithm of the distribution of all forms, ionised or not, between an organic phase and buffer at a given pH. A higher logD goes with higher lipophilicity.

Where only a bound is given, the exact number is not on record here.

Data set [1] is described as follows: Plasma level by the renin inhibition assay from samples taken at 10 minutes from portal circulation by administering 10 mg/kg intraduodenally to the rat.
Data set [2] is described as follows: Plasma level by the renin inhibition assay from samples taken at 10 minutes from systemic circulation by administering 10 mg/kg intraduodenally to the rat.
The nature of data set [3]: Plasma level by the renin inhibition assay from samples taken at 30 minutes from portal circulation by administering 10 mg/kg intraduodenally to the rat.
The nature of data set [4]: Plasma level by the renin inhibition assay from samples taken at 30 minutes from systemic circulation by administering 10 mg/kg intraduodenally to the rat.
The target of a further data set is T1, Renin (Homo sapiens, UniProt P00797).
T1 sequence (P00797 whole entry): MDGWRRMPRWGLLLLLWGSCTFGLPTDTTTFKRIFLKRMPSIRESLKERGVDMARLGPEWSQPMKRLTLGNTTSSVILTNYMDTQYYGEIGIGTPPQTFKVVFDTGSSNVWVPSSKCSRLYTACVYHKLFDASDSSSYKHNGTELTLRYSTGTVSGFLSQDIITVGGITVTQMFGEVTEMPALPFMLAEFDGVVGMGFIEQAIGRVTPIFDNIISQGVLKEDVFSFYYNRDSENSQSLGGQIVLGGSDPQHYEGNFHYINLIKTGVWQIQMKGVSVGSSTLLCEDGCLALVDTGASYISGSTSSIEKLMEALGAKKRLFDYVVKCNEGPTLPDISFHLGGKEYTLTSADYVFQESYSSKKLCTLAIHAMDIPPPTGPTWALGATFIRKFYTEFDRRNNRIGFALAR
Nature of the data set: Inhibition of human plasma renin at pH 7.4. The data set is classed as cell-free. Summed up:
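Human plasma renin, pH 7.4; IC50 determined by the previously described method.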

Data set [5] in a line: Partition coefficient (logD7.4). The note with it: octanol/water, pH 7.4.

In the case of `CC(C)C[C@H](O)[C@H](O)[C@H](CC1CCCCC1)NC(=O)[C@H](Cc1c[nH]cn1)NC(=O)[C@@H](CC(=O)N1CCN(C)CC1)Cc1ccccc1`, the concentration at 10 min in data set [1] stood at 67 ng/mL; in data set [2], 63 ng/mL. Moreover, the figures for the concentration at 0.5 h in data set [3] and in data set [4] were 30 ng/mL and 40 ng/mL, respectively. This compound also displayed an IC50 against Renin of 5.4 nM. Moreover, in data set [5], the logD stood at 1.66.

As to `CCN1C[C@@H]([C@H](O)[C@H](CC2CCCCC2)NC(=O)[C@H](Cc2c[nH]cn2)NC(=O)[C@H](Cc2ccc(OC)cc2)NC(=O)CC(C)(C)N)OC1=O`, the results for the concentration at 10 min in data set [1] and in data set [2] were 140 ng/mL and 93 ng/mL, respectively. The concentration at 0.5 h was 250 ng/mL in data set [3] and 110 ng/mL in data set [4]. This compound also displayed an IC50 against Renin of 17 nM.

As to `COc1ccc(C[C@H](NC(=O)N2CCN(C)CC2)C(=O)N[C@@H](Cc2cscn2)C(=O)N[C@@H](CC2CCCCC2)[C@@H](O)[C@@H](O)CC(C)C)cc1`, at Renin, the IC50 was found to be 120 nM.

With `COc1ccc(C[C@H](NC(=O)C2CCN(C)CC2)C(=O)N[C@@H](Cc2cscn2)C(=O)N[C@@H](CC2CCCCC2)[C@@H](O)[C@@H](O)CC(C)C)cc1`, the concentration at 10 min stood at 1200 ng/mL in data set [1] and 160 ng/mL in data set [2]. Further, the concentration at 0.5 h in data set [3] was determined as 770 ng/mL; in data set [4], 90 ng/mL. At Renin, it took 170 nM to reach half-maximal inhibition (IC50). Further, the logD in data set [5] is 3.03.

With `CON(C)C[C@H](NC(=O)[C@@H](CC(=O)N1CCOCC1)Cc1ccccc1)C(=O)N[C@@H](CC1CCCCC1)[C@@H](O)[C@@H](O)CC(C)C`, the concentration at 10 min in data set [1] was determined as 3500 ng/mL; in data set [2], 340 ng/mL. Besides, the values for the concentration at 0.5 h in data set [3] and in data set [4] were 1400 ng/mL and 170 ng/mL, respectively. The IC50 against Renin was determined as 88 nM. For the same compound, the logD in data set [5] is greater than 4.6.

For `CC(C)C[C@H](O)[C@H](O)[C@H](CC1CCCCC1)NC(=O)[C@H](CN(C)C)NC(=O)[C@@H](CC(=O)N1CCOCC1)Cc1ccccc1`, at Renin, the IC50 was 210 nM.

The compound `CC(C)C[C@H](O)[C@H](O)[C@H](CC1CCCCC1)NC(=O)[C@H](Cn1ccnc1)NC(=O)[C@@H](CC(=O)N1CCOCC1)Cc1ccccc1` gave an IC50 against Renin of 93 nM. This compound yielded a logD in data set [5] of 3.79.

Consider `COc1ccc(C[C@H](NC(=O)CC(C)(C)N)C(=O)N[C@@H](Cc2cnc[nH]2)C(=O)N[C@@H](CC2CCCCC2)[C@@H](O)[C@@H](O)CC(C)C)cc1`, for which the results for the concentration at 10 min in data set [1] and in data set [2] were 1100 ng/mL and 170 ng/mL, respectively. The concentration at 0.5 h came to 540 ng/mL in data set [3] and 82 ng/mL in data set [4].

Consider `CC(C)C[C@H](O)[C@H](O)[C@H](CC1CCCCC1)NC(=O)[C@H](Cc1c[nH]cn1)NC(=O)[C@@H](CC(=O)N1CCOCC1)Cc1ccccc1`, for which the concentration at 10 min in data set [1] is 190 ng/mL; in data set [2] it was 13 ng/mL. Besides, the concentration at 0.5 h was 170 ng/mL in data set [3] and 11 ng/mL in data set [4]. The compound further came in with an IC50 on Renin of 1.6 nM. The logD in data set [5] is 3.51.

In the case of `CC(C)C[C@H](O)[C@H](O)[C@H](CC1CCCCC1)NC(=O)[C@H](Cn1cccn1)NC(=O)[C@@H](CC(=O)N1CCN(C)CC1)Cc1ccccc1`, the concentration at 10 min in data set [1] was found to be 2000 ng/mL; in data set [2], 86 ng/mL. The concentration at 0.5 h in data set [3] stood at 2300 ng/mL; in data set [4] it was 140 ng/mL. It took 18 nM to reach half-maximal inhibition at Renin (IC50). The same compound showed a pH-dependent lipophilicity (logD) in data set [5] of 4.39.

For `CC(C)C[C@H](O)[C@H](O)[C@H](CC1CCCCC1)NC(=O)[C@H](CN=[N+]=[N-])NC(=O)[C@@H](CC(=O)N1CCOCC1)Cc1ccccc1`, the midpoint of inhibition against Renin, the IC50, lay at 11 nM. The logD in data set [5] was 4.1.

For `CC(C)C[C@H](O)[C@H](O)[C@H](CC1CCCCC1)NC(=O)[C@H](Cc1cn(C)cn1)NC(=O)[C@@H](CC(=O)N1CCOCC1)Cc1ccccc1`, the figures for the concentration at 10 min in data set [1] and in data set [2] were 4900 ng/mL and 470 ng/mL, respectively. In addition, the concentration at 0.5 h in data set [3] was determined as 3300 ng/mL; in data set [4], 320 ng/mL. This compound also gave an IC50 on Renin of 110 nM. This compound registered a logD in data set [5] of 3.71.

For the compound `CCN1C[C@@H]([C@H](O)[C@H](CC2CCCCC2)NC(=O)[C@H](Cc2cc[nH]n2)NC(=O)[C@@H](CC(=O)N2CCOCC2)Cc2ccccc2)OC1=O`, the concentration at 10 min in data set [1] was 28 ng/mL; in data set [2], 7 ng/mL. The concentration at 0.5 h in data set [3] came out at 58 ng/mL; in data set [4] it was 7 ng/mL. Moreover, in data set [5], the logD amounted to 2.49.

As to `COc1ccc(C[C@H](NC(=O)CC(C)(C)N)C(=O)N[C@@H](Cc2cccs2)C(=O)N[C@@H](CC2CCCCC2)[C@@H](O)[C@@H](O)CC(C)C)cc1`, the concentration at 10 min in data set [1] is 23 ng/mL; in data set [2] it was 9 ng/mL. Further, the results for the concentration at 0.5 h in data set [3] and in data set [4] were 23 ng/mL and 6 ng/mL, respectively. Also, at Renin, the IC50 turned out to be 85 nM.

For `CCCC[C@H](NC(=O)[C@@H](CC(=O)N1CCN(C)CC1)Cc1ccccc1)C(=O)N[C@@H](CC1CCCCC1)[C@@H](O)[C@@H](O)CC(C)C`, the concentration at 10 min in data set [1] came to 3200 ng/mL; in data set [2], 260 ng/mL. Also, the concentration at 0.5 h in data set [3] is 4600 ng/mL; in data set [4], 650 ng/mL. At Renin, the half-maximal inhibitory concentration (IC50) is 25 nM. This compound also displayed a logD in data set [5] greater than 4.5.

As to `COc1ccc(C[C@H](NC(=O)CC(C)(C)N)C(=O)N[C@@H](Cc2cscn2)C(=O)N[C@@H](CC2CCCCC2)[C@@H](O)[C@@H](O)CC(C)C)cc1`, the concentration at 10 min was 93 ng/mL in data set [1] and 17 ng/mL in data set [2]. The concentration at 0.5 h stood at 53 ng/mL in data set [3] and 13 ng/mL in data set [4]. This compound gave an IC50 against Renin of 33 nM.

Regarding `CCN1C[C@@H]([C@H](O)[C@H](CC2CCCCC2)NC(=O)[C@H](Cc2cccs2)NC(=O)[C@H](Cc2ccc(OC)cc2)NC(=O)CC(C)(C)N)OC1=O`, the results for the concentration at 10 min in data set [1] and in data set [2] were 13 ng/mL and 16 ng/mL, respectively. In addition, the concentration at 0.5 h in data set [3] worked out at 45 ng/mL; in data set [4], 32 ng/mL. Besides, half-maximal inhibition against Renin (IC50) required 69 nM.

With `CCN1C[C@@H]([C@H](O)[C@H](CC2CCCCC2)NC(=O)[C@H](Cc2cscn2)NC(=O)[C@H](Cc2ccc(OC)cc2)NC(=O)CC(C)(C)N)OC1=O`, the values for the concentration at 10 min in data set [1] and in data set [2] were 880 ng/mL and 83 ng/mL, respectively. Also, the concentration at 0.5 h was 240 ng/mL in data set [3] and 24 ng/mL in data set [4]. Also, on Renin, the IC50 stood at 39 nM.

Turning to `CC(C)C[C@H](NC(=O)[C@@H](CC(=O)N1CCN(C)CC1)Cc1ccccc1)C(=O)N[C@@H](CC1CCCCC1)[C@@H](O)[C@@H](O)CC(C)C`, the concentration at 10 min in data set [1] was 880 ng/mL; in data set [2], 380 ng/mL. Moreover, the concentration at 0.5 h in data set [3] worked out at 1200 ng/mL; in data set [4] it was 620 ng/mL. Besides, on Renin, the midpoint of inhibition, the IC50, lay at 37 nM.

As for `CCN1C[C@@H]([C@H](O)[C@H](CC2CCCCC2)NC(=O)[C@H](Cc2cnc[nH]2)NC(=O)[C@@H](CC(=O)N2CCOCC2)Cc2ccccc2)OC1=O`, the concentration at 10 min in data set [1] is 280 ng/mL; in data set [2], 55 ng/mL. Also, the concentration at 0.5 h in data set [3] was 390 ng/mL; in data set [4], 34 ng/mL.

On to `CC(C)C[C@H](O)[C@H](O)[C@H](CC1CCCCC1)NC(=O)[C@H](Cc1cscn1)NC(=O)[C@H](Cc1ccccc1)N1CCOCC1`, for which the concentration at 10 min in data set [1] came to 2600 ng/mL; in data set [2], 420 ng/mL. Further, the concentration at 0.5 h in data set [3] was found to be 3300 ng/mL; in data set [4] it was 890 ng/mL. In addition, the IC50 against Renin is 1600 nM.

Turning to `CC(C)C[C@H](O)[C@H](O)[C@H](CC1CCCCC1)NC(=O)[C@H](Cc1cscn1)NC(=O)[C@@H](CC(=O)CN1CCOCC1)Cc1ccccc1`, the concentration at 10 min in data set [1] amounted to 2500 ng/mL; in data set [2], 190 ng/mL. Further, the concentration at 0.5 h in data set [3] came out at 1800 ng/mL; in data set [4] it was 380 ng/mL. This compound yielded an IC50 at Renin of 25 nM. This compound also displayed a logD in data set [5] of 3.91.

`CC(C)C[C@H](O)[C@H](O)[C@H](CC1CCCCC1)NC(=O)[C@H](Cc1cscn1)NC(=O)[C@@H](CC(=O)N1CCN(C)CC1)Cc1ccccc1` had an IC50 at Renin of 18 nM.

For `CC(C)C[C@H](O)[C@H](O)[C@H](CC1CCCCC1)NC(=O)[C@H](Cc1ccn[nH]1)NC(=O)[C@@H](CC(=O)N1CCN(C)CC1)Cc1ccccc1`, the concentration at 10 min came out at 53 ng/mL in data set [1] and 21 ng/mL in data set [2]. In addition, the concentration at 0.5 h in data set [3] came out at 27 ng/mL; in data set [4] it was 22 ng/mL. The compound also registered an IC50 at Renin of 2.8 nM. In data set [5], this compound had a logD of 4.02.

Compound `CC(C)C[C@H](O)[C@H](O)[C@H](CC1CCCCC1)NC(=O)[C@H](Cc1cccs1)NC(=O)[C@@H](CC(=O)N1CCN(C)CC1)Cc1ccccc1` displayed an IC50 on Renin of 110 nM. In other words, the sub-micromolar range.

At Renin, `CC(C)C[C@H](O)[C@H](O)[C@H](CC1CCCCC1)NC(=O)[C@H](Cc1ccn[nH]1)NC(=O)[C@@H](CC(=O)N1CCOCC1)Cc1ccccc1` registered an IC50 of 3.5 nM.
